Results: ChEMBL document CHEMBL1136943, “Nocathiacin analogs: Synthesis and antibacterial activity of novel water-soluble amides” (Bioorg Med Chem Lett, 2009)
Converted amounts (≈) assume the structure as drawn.

What was measured:
Enterococcus faecalis = assay: Antibacterial activity against Enterococcus faecalis C21560 in liquid culture by turbidity method; format: functional
Summary of the method: (§1)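 MIC is the lowest concentration giving 100% inhibition of bacterial growth in liquid culture, read by turbidity.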

Staphylococcus aureus [1] = assay: Antibacterial activity against Staphylococcus aureus MB2865 in liquid culture by turbidity method; format: functional; summary of the method: as §1
[2] = target: T1, Type-2 angiotensin II receptor (Homo sapiens, UniProt P50052); assay: Inhibition of AT2 receptor
T1 sequence (P50052 whole entry): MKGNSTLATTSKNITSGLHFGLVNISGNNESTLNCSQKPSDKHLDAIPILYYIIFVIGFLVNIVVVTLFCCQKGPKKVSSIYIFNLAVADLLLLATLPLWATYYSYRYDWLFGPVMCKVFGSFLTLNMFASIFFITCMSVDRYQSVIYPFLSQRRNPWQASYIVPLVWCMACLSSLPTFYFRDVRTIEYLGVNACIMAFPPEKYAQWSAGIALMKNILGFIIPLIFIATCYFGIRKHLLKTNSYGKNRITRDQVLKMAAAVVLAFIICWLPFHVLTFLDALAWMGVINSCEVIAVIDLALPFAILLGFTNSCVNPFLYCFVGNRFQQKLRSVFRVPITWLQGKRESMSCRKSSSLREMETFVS
Summary of the method: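 AT2 IC50 derived from four dose levels per compound, following a published protocol.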

Streptococcus pneumoniae = assay: Antibacterial activity against Streptococcus pneumoniae CL2883 in liquid culture by turbidity method; format: functional; summary of the method: as §1
[3] = Solubility in water at pH 3.4; format: physicochemical
Summary of the method: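 Amorphous powders from lyophilized material, as TFA salts; aqueous solubility measured by nephelometry.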

Staphylococcus aureus [4] = assay: Antibacterial activity against Staphylococcus aureus infected in mouse model assessed as reduction of >= 2 log 10 cfu kidney burden; format: functional
Summary of the method: (§2)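 Systemic S. aureus infection mouse model (SATOA). Compounds were given iv; […]. Kidney bacterial burden (cfu) was compared with untreated control. ED99 is the dose giving a reduction of at least 2 log10 cfu in kidney burden.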

Staphylococcus aureus [5] = assay: Antibacterial activity against Staphylococcus aureus infected iv bid dosed mouse model assessed as reduction of colony forming unit in kidney; format: functional; summary of the method: as §2

Compound	MIC (Enterococcus faecalis) [µg/mL]	MIC (Staphylococcus aureus [1]) [µg/mL]	IC50 [2] [nM]	MIC (Streptococcus pneumoniae) [µg/mL]	solubility [3] [mg/mL]	ED99 (Staphylococcus aureus [4]) [mg/kg]	ED99 (Staphylococcus aureus [5]) [mg/kg]
CO/C(C)=C1/NC(=O)[C@H]([C@@H](C)O)NC(=O)c2csc(n2)-c2cc(OC)c(-c3nc(C(=O)NCCCN4CCOCC4)cs3)nc2-c2csc(n2)[C@@H]2COC(=O)c3c4c5c(cccc5n3O)COC(=O)[C@@H](O[C@H]3C[C@](C)(O)[C@H](N(C)C)[C@H](C)O3)[C@@H](OC4)[C@H](NC(=O)c3csc1n3)c1nc(cs1)C(=O)N2.Cl	–	–	–	–	68	–	–
CC(=O)NC[C@H]1CN(c2ccc(N3CCOCC3)c(F)c2)C(=O)O1 [LINEZOLID]	–	–	–	–	–	–	12
CO/C(C)=C1/NC(=O)[C@H]([C@@H](C)O)NC(=O)c2csc(n2)-c2cc(OC)c(-c3nc(C(=O)NCCCN4CCN(C)CC4)cs3)nc2-c2csc(n2)[C@@H]2COC(=O)c3c4c5c(cccc5n3O)COC(=O)[C@@H](O[C@H]3C[C@](C)(O)[C@H](N(C)C)[C@H](C)O3)[C@@H](OC4)[C@H](NC(=O)c3csc1n3)c1nc(cs1)C(=O)N2	–	0.09 (≈ 0.0591 µM)	850	–	–	–	–

More lines, main results first:

MIC (Enterococcus faecalis) [µg/mL]	MIC (Staphylococcus aureus [1]) [µg/mL]	IC50 [2] [nM]	MIC (Streptococcus pneumoniae) [µg/mL]	Compound	solubility [3] [mg/mL]	ED99 (Staphylococcus aureus [4]) [mg/kg]	ED99 (Staphylococcus aureus [5]) [mg/kg]
> 8	8 (≈ 5.84 µM)	1120	2 (≈ 1.46 µM)	CO/C(C)=C1/NC(=O)[C@H]([C@@H](C)O)NC(=O)c2csc(n2)-c2cc(O)c(-c3nc(C(=O)O)cs3)nc2-c2csc(n2)[C@@H]2COC(=O)c3c4c5c(cccc5n3O)COC(=O)[C@@H](O[C@H]3C[C@](C)(O)[C@H](N(C)C)[C@H](C)O3)[C@@H](OC4)[C@H](NC(=O)c3csc1n3)c1nc(cs1)C(=O)N2 [NOCATHIACIN ACID]	–	–	–
0.06 (≈ 0.0417 µM)	0.015 (≈ 0.0104 µM)	190	0.00046 (≈ 0.00032 µM)	CO/C(C)=C1/NC(=O)[C@H]([C@@H](C)O)NC(=O)c2csc(n2)-c2cc(O)c(-c3nc(C(=O)NCCN(C)C)cs3)nc2-c2csc(n2)[C@@H]2COC(=O)c3c4c5c(cccc5n3O)COC(=O)[C@@H](O[C@H]3C[C@](C)(O)[C@H](N(C)C)[C@H](C)O3)[C@@H](OC4)[C@H](NC(=O)c3csc1n3)c1nc(cs1)C(=O)N2	–	0.17	–
